{"source": "ChEMBL document CHEMBL4673249", "about": "“Anticancer Effects of Honokiol via Mitochondrial Dysfunction Are Strongly Enhanced by the Mitochondria-Targeting Carrier Berberine” (J Med Chem, 2020)", "key": {"[1]": {"tested_on": "HT-29", "experiment": "Antiproliferative activity against human HT29 cells assessed as reduction in cell viability after 48 hrs by MTT assay", "format": "functional, cell-based", "details": "HT-29, 48 h", "method_in_brief": "(§1)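 Cell lines grown at 37 °C in 5% CO2: A2780, A549, HL7702 and PC3 in RPMI 1640; HT29 in McCoy's 5A; HepG2 and PANC-1 in DMEM; all media with 10% FBS and penicillin/streptomycin. Cells seeded and left overnight, then exposed to compound for 48 h. MTT (5 mg/mL solution) added for 4 h at 37 °C, formazan dissolved in DMSO, absorbance read at 570 nm. IC50 taken from viability; run in triplicate.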"}, "[2]": {"tested_on": "PC-3", "experiment": "Antiproliferative activity against human PC-3 cells assessed as reduction in cell viability after 48 hrs by MTT assay", "format": "functional, cell-based", "details": "PC-3, 48 h", "method_in_brief": "as §1"}, "[3]": {"tested_on": "HepG2", "experiment": "Induction of autophagy in human HepG2 cells assessed as effect on P62 protein expression at 3 uM after 24 hrs by Western blot analysis", "format": "functional, cell-based", "method_in_brief": "(§2)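 HepG2 cells lysed in RIPA on ice for 20 min; protein measured by BCA. Lysates run on 10% SDS-PAGE and transferred to PVDF. Membranes blocked in 5% nonfat milk/TBST for 2 h, incubated with primary antibodies overnight at 4 °C, then HRP secondary antibody; bands detected by ECL.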"}, "[4]": {"tested_on": "HepG2", "experiment": "Induction of autophagy in human HepG2 cells assessed as effect on LC3-2 protein expression at 3 uM after 24 hrs by Western blot analysis", "format": "functional, cell-based", "method_in_brief": "as §2"}, "[5]": {"tested_on": "HepG2", "experiment": "Induction of cell death in human HepG2 cells at 3 uM after 24 hrs in presence of CQ by MTT assay", "format": "functional, cell-based", "method_in_brief": "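HepG2 cells given 3 μM for 24 h together with CQ (10 μM) or 3-MA (1 mM). Viability measured by MTT with absorbance read at 570 nm.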"}, "[6]": {"tested_on": "HepG2", "experiment": "Induction of morphological changes in human HepG2 cells assessed as accumulation of vacuoles at 3 uM after 24 hrs in presence of Nec-1 by microscopic method", "format": "functional, cell-based", "method_in_brief": "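HepG2 cells pretreated with necrostatin-1 (30 μM, 2 h), then exposed to 3 μM compound. Vacuoles imaged by optical microscopy after 24 h.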"}, "[7]": {"tested_on": "HepG2", "experiment": "Induction of cell death in human HepG2 cells at 3 uM after 12 hrs by MTT assay", "format": "functional, cell-based"}, "[8]": {"tested_on": "HepG2", "experiment": "Induction of morphological changes in human HepG2 cells assessed as effect on size of vacuoles at 3 uM after 24 hrs in presence of z-VAD-fmk by microscopic analysis", "format": "functional, cell-based", "method_in_brief": "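HepG2 cells preincubated with or without z-VAD-fmk (20 μM, 2 h), then treated with 3 μM compound. Vacuole number and size judged from optical microscopy images.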"}, "[9]": {"tested_on": "HepG2", "experiment": "Induction of apoptosis in human HepG2 cells assessed as necrotic cells at 4 uM after 24 hrs in presence of z-VAD-fmk by annexin V/propidium iodide staining based flow cytometric analysis (reference value: 0.12%)", "format": "functional"}, "[10]": {"tested_on": "HepG2", "experiment": "Induction of apoptosis in human HepG2 cells assessed as late apoptotic cells at 4 uM after 24 hrs in presence of z-VAD-fmk by annexin V/propidium iodide staining based flow cytometric analysis (reference value: 6.21%)", "format": "functional"}, "[11]": {"tested_on": "HepG2", "experiment": "Induction of apoptosis in human HepG2 cells assessed as necrotic cells at 4 uM after 24 hrs by annexin V/propidium iodide staining based flow cytometric analysis (reference value: 0.11%)", "format": "functional"}, "[12]": {"tested_on": "HepG2", "experiment": "Induction of apoptosis in human HepG2 cells assessed as necrotic cells at 1 uM after 24 hrs by annexin V/propidium iodide staining based flow cytometric analysis (reference value: 0.11%)", "format": "functional"}, "[13]": {"tested_on": "HepG2", "experiment": "Induction of apoptosis in human HepG2 cells assessed as late apoptotic cells at 4 uM after 24 hrs by annexin V/propidium iodide staining based flow cytometric analysis (reference value: 3.22%)", "format": "functional"}, "[14]": {"tested_on": "HepG2", "experiment": "Induction of apoptosis in human HepG2 cells assessed as early apoptotic cells at 2 uM after 24 hrs by annexin V/propidium iodide staining based flow cytometric analysis (reference value: 1.29%)", "format": "functional"}, "[15]": {"tested_on": "HepG2", "experiment": "Induction of apoptosis in human HepG2 cells assessed as viable cells at 2 uM after 24 hrs by annexin V/propidium iodide staining based flow cytometric analysis (reference value: 95.3%)", "format": "functional", "details": "read-out: Activity"}, "[16]": {"tested_on": "HepG2", "experiment": "Induction of apoptosis in human HepG2 cells assessed as viable cells at 1 uM after 24 hrs by annexin V/propidium iodide staining based flow cytometric analysis (reference value: 95.3%)", "format": "functional", "details": "read-out: Activity"}, "[17]": {"tested_on": "HepG2", "experiment": "Induction of apoptosis in human HepG2 cells assessed as increase in cleaved-PARP protein expression at 1 to 4 uM after 24 hrs by Western blot analysis", "format": "functional, cell-based", "details": "dose 1-4 µM", "method_in_brief": "as §2"}, "[18]": {"tested_on": "HepG2", "experiment": "Induction of apoptosis in human HepG2 cells assessed as increase in cleaved-caspase 8 protein expression at 1 to 4 uM after 24 hrs by Western blot analysis", "format": "functional, cell-based", "details": "dose 1-4 µM", "method_in_brief": "as §2"}, "[19]": {"tested_on": "HepG2", "experiment": "Induction of apoptosis in human HepG2 cells after 24 hrs by annexin V/propidium iodide staining based flow cytometric analysis", "format": "functional, cell-based", "details": "dose 1-4 µM"}, "[20]": {"experiment": "Drug uptake in human HepG2 cells mitochondria at 5 uM after 12 hrs by HPLC analysis", "format": "ADME", "details": "hepg2, 12 h", "method_in_brief": "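HepG2 cells given 5 μM for 12 h, then homogenized in mitochondrial extraction reagent. Spun at 600 g, 4 °C, 10 min; supernatant spun again at 11000 g, 4 °C, 10 min, and the pellet taken as mitochondria. Drug content by HPLC on a C18 column with methanol–0.1% acetic acid (80:20), detection at 265 nm. Run thrice.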"}, "[21]": {"experiment": "Ratio of HN drug uptake to test compound drug uptake in human HepG2 cells at 5 uM after 12 hrs by HPLC analysis", "format": "ADME, cell-based", "details": "hepg2, 12 h", "method_in_brief": "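HepG2 cells treated with 5 μM compound or honokiol for 12 h. Mitochondria isolated with a kit by centrifugation at 600g then 11000g, 4 °C, 10 min each. Whole-cell and mitochondrial drug measured by HPLC on a C18 column, methanol-0.1% acetic acid (80:20), at 265 nm (derivative) and 210 nm (honokiol). Run thrice.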"}, "[22]": {"tested_on": "HepG2", "experiment": "Potency index, ratio of HN IC50 to test compound IC50 for antiproliferative activity against human HepG2 cells", "format": "functional", "method_in_brief": "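MTT assay after 48 h drug exposure. Cells seeded overnight, MTT (5 mg/mL stock) added for 4 h at 37 °C, formazan dissolved in DMSO, absorbance read at 570 nm. IC50 taken from viability, repeated in triplicate, and the IC50 ratio calculated.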"}, "[23]": {"tested_on": "HepG2", "experiment": "Induction of morphological changes in human HepG2 cells assessed as accumulation of cytoplasmic vacuoles at 4 uM after 24 hrs by optical microscopic method", "format": "functional, cell-based", "method_in_brief": "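Cells grown at 37 °C, 5% CO2 in media with 10% FBS and penicillin/streptomycin, then treated with compound. Cytoplasmic vacuoles judged by optical microscopy. Time course at 4 μM, or 10 h exposure across increasing concentrations.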"}, "[24]": {"tested_on": "A2780", "experiment": "Induction of morphological changes in human A2780 cells assessed as accumulation of cytoplasmic vacuoles at 4 uM after 24 hrs by optical microscopic method", "format": "functional, cell-based"}, "[25]": {"tested_on": "HepG2", "experiment": "Induction of mitochondrial morphological changes in human HepG2 cells assessed as dilation of mitochondria at 3 uM measured after 12 hrs by MitoTracker red CMXRos by confocal microscopic method", "format": "functional, cell-based", "method_in_brief": "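HepG2 cells stained with MitoTracker Red CMXRos; fluorescence and phase-contrast images taken by laser confocal microscopy.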"}}, "note": "Active and inactive are the calls of the source. No cut-off for these calls is given here.", "data": [{"compound": "C=CCc1ccc(O)c(-c2ccc(OCCCCCc3c4[n+](cc5c(OC)c(OC)ccc35)CCc3cc5c(cc3-4)OCO5)c(CC=C)c2)c1.[I-]", "values": [{"measurement": "IC50", "setting": "[1]", "result": "> 5000", "unit": "nM"}, {"measurement": "IC50", "setting": "[2]", "result": 2250, "unit": "nM"}, {"measurement": "Activity", "setting": "[3]", "result": "inactive"}, {"measurement": "Activity", "setting": "[4]", "result": "inactive"}, {"measurement": "Activity", "setting": "[5]", "result": "Active"}, {"measurement": "Activity", "setting": "[6]", "result": "Active"}, {"measurement": "Activity", "setting": "[7]", "result": "Active"}, {"measurement": "Activity", "setting": "[8]", "result": "inactive"}, {"measurement": "Activity", "setting": "[9]", "result": 0.57, "unit": "%"}, {"measurement": "Activity", "setting": "[10]", "result": 19.9, "unit": "%"}, {"measurement": "Activity", "setting": "[11]", "result": 0.41, "unit": "%"}, {"measurement": "Activity", "setting": "[12]", "result": 0.2, "unit": "%"}, {"measurement": "Activity", "setting": "[13]", "result": 17.6, "unit": "%"}, {"measurement": "Activity", "setting": "[14]", "result": 3.03, "unit": "%"}, {"measurement": "viability at 2 µM", "setting": "[15]", "result": 93.3, "unit": "%"}, {"measurement": "viability at 1 µM", "setting": "[16]", "result": 93.3, "unit": "%"}, {"measurement": "Activity", "setting": "[17]", "result": "Active"}, {"measurement": "Activity", "setting": "[18]", "result": "Active"}, {"measurement": "Activity", "setting": "[19]", "result": "Dose-dependent effect"}, {"measurement": "Drug uptake", "setting": "[20]", "result": 66.3, "unit": "µM"}, {"measurement": "Ratio", "setting": "[21]", "result": 2.5}, {"measurement": "Ratio IC50", "setting": "[22]", "result": 14.6}, {"measurement": "Activity", "setting": "[23]", "result": "Active"}, {"measurement": "Activity", "setting": "[24]", "result": "Active"}, {"measurement": "Activity", "setting": "[25]", "result": "Active"}]}]}
